Measured values as given in ChEMBL document CHEMBL1142195, “A novel nonnucleoside analogue that inhibits human immunodeficiency virus type 1 isolates resistant to current nonnucleoside reverse transcriptase inhibitors” (Antimicrob Agents Chemother, 2007).
Activity calls are given as the source filed them. The calls are words filed in the database; no cut-off is given here.

Tests used:
[1] = test system: Human immunodeficiency virus 1; assay: Antiviral activity against HIV1 isolate with RT A98G mutation; type: functional, organism-based
Method in brief: (§1)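 VSV-G-pseudotyped pNL4-3.Luc.R−E− molecular clones carrying the RT mutations, single-round infection of HeLa-JC53 cells (15,000/well) at MOI 0.03. Compounds serially diluted 1:4 in DMSO then in phenol red-free DMEM with 2% FBS, final DMSO 0.2%. Incubated 48 h at 37°C, 5% CO2. Luciferase read-out by chemiluminescence gives the EC50. Fold change is relative to wt virus, mean of two tests.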

[2] = test system: Human immunodeficiency virus 1; assay: Antiviral activity against HIV1 isolate with RT K103N-V108I-P225H mutation; type: functional, organism-based; method in brief: as §1
[3] = test system: Human immunodeficiency virus 1; assay: Antiviral activity against HIV1 isolate with RT K103N-G190A mutation; type: functional, organism-based; method in brief: as §1
[4] = test system: Human immunodeficiency virus 1; assay: Antiviral activity against wild type HIV1 NL4-3 in Hela-JC53 cells in the presence of 20% human serum after 48 hrs; type: functional, organism-based; details: Human immunodeficiency virus 1, NL4-3, Hela-JC53, 48 h
Method in brief: (§2)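 HeLa-JC53 cells (1.5 × 10^4) infected with VSV-G-pseudotyped NL4-3.Luci.R−E− reporter virus at MOI 0.03, with 1:4 serial compound dilutions. Heat-inactivated human serum added to final 0–50% on a basal 2% FBS medium. Incubated 48 h at 37°C in 5% CO2. Luciferase read-out; EC50 by nonlinear regression.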

[5] = test system: Human immunodeficiency virus 1; assay: Antiviral activity against HIV1 isolate with RT Y188L mutation; type: functional, organism-based; method in brief: as §1
[6] = test system: Human immunodeficiency virus 1; assay: Antiviral activity against HIV1 isolate with RT Y181C mutation in Hela-JC-53 cells; type: functional
[7] = test system: Human immunodeficiency virus 1; assay: Antiviral activity against HIV1 isolate with RT Y181C mutation; type: functional, organism-based; method in brief: as §1
[8] = test system: Human immunodeficiency virus 1; assay: Antiviral activity against HIV1 NL4-3 with Y188L mutation in Hela-JC53 cells after 48 hrs; type: functional, organism-based; details: Human immunodeficiency virus 1, NL4-3, Hela-JC53, 48 h
Method in brief: (§3)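 VSV-G-pseudotyped Y188L NL4-3.Luci.R−E− virus (MOI 0.03) infecting HeLa-JC53 cells (1.5 × 10^4) in phenol red-free DMEM with 2% FBS. Serially diluted compound was added, then heat-inactivated human serum at final 0, 5, 10, 20, 30, 40 or 50%. Cultures ran 48 h at 37°C in 5% CO2, read by Bright-Glo luciferase chemiluminescence. EC50 was taken by nonlinear regression.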

[9] = test system: Human immunodeficiency virus 1; assay: Antiviral activity against HIV1 isolate with RT K103N-Y181C mutation; type: functional, organism-based; method in brief: as §1
[10] = Half life in dog at 20 mg/kg, po; type: ADME, organism-based, Canis lupus familiaris; design: dose 20 mg/kg, route oral; details: in vivo
[11] = test system: Human immunodeficiency virus 2; assay: Inhibition of HIV2(NIH-Z) isolate; type: functional, organism-based
Method in brief: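 HeLa-JC53-LTR-Luci cells (HIV-1 LTR-driven luciferase) infected with HIV-2 at MOI 0.03, with 1:4 serial compound dilutions (final DMSO 0.2%, 2% FBS medium). Incubated 48 h at 37°C in 5% CO2. Luciferase chemiluminescence read-out.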

[12] = test system: Human immunodeficiency virus 1; assay: Antiviral activity against HIV1 isolate with RT K103N-L100I mutation; type: functional, organism-based; method in brief: as §1
[13] = test system: Human immunodeficiency virus 1; assay: Antiviral activity against HIV1 isolate with RT K103N-P225H mutation; type: functional, organism-based; method in brief: as §1
[14] = test system: Human immunodeficiency virus 1; assay: Antiviral activity against HIV1 isolate with RT D123G mutation in Hela-JC-53 cells; type: functional
[15] = test system: Human immunodeficiency virus 1; assay: Antiviral activity against HIV1 NL4-3 with Y188L mutation in Hela-JC53 cells in the presence of 20% human serum after 48 hrs; type: functional, organism-based; details: Human immunodeficiency virus 1, NL4-3, Hela-JC53, 48 h; method in brief: as §3
[16] = target: DNA polymerase beta (Homo sapiens) (UniProt P06746); assay: Inhibition of human DNA polymerase beta upto 45 uM
[17] = test system: Human immunodeficiency virus 1; assay: Antiviral activity against HIV1 NL4-3 with Y188L mutation in Hela-JC53 cells in the presence of 30% human serum after 48 hrs; type: functional, organism-based; details: Human immunodeficiency virus 1, NL4-3, Hela-JC53, 48 h; method in brief: as §3
[18] = test system: Human immunodeficiency virus 1; assay: Antiviral activity against HIV1 isolate with RT T369I mutation in Hela-JC-53 cells; type: functional
[19] = Plasma concentration in dog at 10 mg/kg, iv after 12 hrs; type: ADME, organism-based, Canis lupus familiaris; design: dose 10 mg/kg, route intravenous
[20] = Tmax in dog at 20 mg/kg, po; type: ADME, organism-based, Canis lupus familiaris; design: dose 20 mg/kg, route oral; details: in vivo
[21] = test system: Human immunodeficiency virus 1; assay: Antiviral activity against HIV1 isolate with RT V106I, Y181C, F227L, T369I mutation in Hela-JC-53 cells; type: functional
[22] = test system: Human immunodeficiency virus 1; assay: Inhibition of wild type clade B HIV1 NL4-3; type: functional, organism-based
Method in brief: (§4)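 Single-round assay in HeLa-JC53 cells (15,000/well) using VSV-G-pseudotyped pNL4-3.Luc.R−E−-derived virus at MOI 0.03. Compounds serially diluted 1:4 in DMSO then medium (2% FBS; final DMSO 0.2%). Incubated 48 h at 37°C in 5% CO2. Luciferase chemiluminescence read-out; EC50 determined.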

[23] = test system: Human immunodeficiency virus 1; assay: Antiviral activity against HIV1 isolate with RT V106I, D123G, Y181C, F227L mutation in Hela-JC-53 cells; type: functional
[24] = test system: Human immunodeficiency virus 1; assay: Antiviral activity against wild type HIV1 NL4-3 in Hela-JC53 cells after 48 hrs; type: functional, organism-based; details: Human immunodeficiency virus 1, NL4-3, Hela-JC53, 48 h; method in brief: as §4
[25] = target: Human immunodeficiency virus type 1 reverse transcriptase (Human immunodeficiency virus 1, UniProt Q72547); assay: Inhibition of HIV1 reverse transcriptase
Method in brief: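 E. coli-expressed HIV-1 RT (1 nM) with 16 μg/ml poly(rA)/oligo(dT)18 and 2 μM α-33P-TTP, 0–100 μM inhibitor. Buffer: 50 mM Tris-HCl pH 7.5, 5 mM MgCl2, 1 mM DTT, 60 μg/ml BSA. Run 1 h at 25°C, then TCA/pyrophosphate precipitation and radioactivity counted. IC50 = 50% inhibition of RT activity.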

[26] = Cmax in dog at 20 mg/kg, po; type: ADME, organism-based, Canis lupus familiaris; design: dose 20 mg/kg, route oral; details: in vivo
[27] = test system: Human immunodeficiency virus 1; assay: Antiviral activity against HIV1 NL4-3 with Y188L mutation in Hela-JC53 cells in the presence of 10% human serum after 48 hrs; type: functional, organism-based; details: Human immunodeficiency virus 1, NL4-3, Hela-JC53, 48 h; method in brief: as §3
[28] = test system: Human immunodeficiency virus 1; assay: Antiviral activity against HIV1 isolate with RT F227L mutation in Hela-JC-53 cells; type: functional
[29] = test system: Human immunodeficiency virus 1; assay: Antiviral activity against HIV1 NL4-3 in Hela-JC53 cells in the presence of 10% human serum after 48 hrs; type: functional, organism-based; details: Human immunodeficiency virus 1, NL4-3, Hela-JC53, 48 h; method in brief: as §2
[30] = test system: Human immunodeficiency virus 1; assay: Antiviral activity against HIV1 isolate with RT K103N-V108I-A98G mutation; type: functional, organism-based; method in brief: as §1
[31] = Cmax in dog at 10 mg/kg, iv; type: ADME, organism-based, Canis lupus familiaris; design: dose 10 mg/kg, route intravenous; details: in vivo
[32] = test system: Human immunodeficiency virus 1; assay: Antiviral activity against HIV1 isolate with RT V106I, Y181C, F227L mutation in Hela-JC-53 cells; type: functional
[33] = test system: Human immunodeficiency virus 1; assay: Antiviral activity against HIV1 isolate with RT 103N, 238N mutation relative to wild type; type: functional
Method in brief: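 Mutant RT clones built in pNL4-3.Luc.R−E− reporter, VSV-G-pseudotyped, single-round infection of HeLa-JC53 cells (15,000/well, MOI 0.03) with 1:4 serial compound dilutions in DMEM (phenol red-free), 2% FBS, 0.2% final DMSO; 48 h at 37°C, 5% CO2; luciferase chemiluminescence read-out. Fold change in EC50 relative to wild-type virus; mean of two tests.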

For `NS(=O)(=O)c1ccc(NC(=O)CSc2nnc(Br)n2-c2ccc(C3CC3)c3ccccc23)c(Cl)c1`, the EC50 [1] was 0.3 nM, the EC50 [2] was 0.15 nM and the EC50 [3] was 0.32 nM. The EC50 [4] was 7.1 nM, the EC50 [5] was 0.81 nM and the Fold change [6] was 1.9. For the same compound, the EC50 [7] was 0.23 nM, the EC50 [8] was 3.7 nM and the EC50 [9] was 0.23 nM. For the same compound, the half-life [10] was 3.36 h, the Activity [11] was “inactive” and the EC50 [12] was 0.05 nM. The EC50 [13] was 0.13 nM, the Fold change [14] was 1 and the EC50 [15] was 43.3 nM. For the same compound, the Activity [16] was “inactive”, the EC50 [17] was 45.9 nM and the Fold change [18] was 1.3. The concentration at 12 h [19] was 283 ng/mL, the Tmax [20] was 5.3 h and the Fold change [21] was 111.9. For the same compound, the Activity [22] was “Active”, the Fold change [23] was 9.1 and the EC50 [24] was 0.6 nM. For the same compound, the IC50 [25] was 4 nM, the Cmax [26] was 1980 ng/mL and the EC50 [27] was 20.7 nM. It also gave a Fold change [28] of 0.7, an EC50 [29] of 3.9 nM and an EC50 [30] of 0.24 nM. It also gave a Cmax [31] of 4420 ng/mL and a Fold change [32] of 18.7.
`Cc1ccnc2c1NC(=O)c1cccnc1N2C1CC1` [NEVIRAPINE] gave a Fold change [33] greater than 100.
